Measured values from ChEMBL document CHEMBL3763110, “A potent and selective inhibitor targeting human and murine 12/15-LOX” (Bioorg Med Chem, 2016).

Columns and labels:
[1] = biological target: T1, Polyunsaturated fatty acid lipoxygenase ALOX15 (Homo sapiens, UniProt P16050); assay: Inhibition of N-terminal His6-tagged human 12/15-LOX using arachidonic acid as substrate by UV-visible spectrophotometric analysis
T1 sequence (P16050 whole entry): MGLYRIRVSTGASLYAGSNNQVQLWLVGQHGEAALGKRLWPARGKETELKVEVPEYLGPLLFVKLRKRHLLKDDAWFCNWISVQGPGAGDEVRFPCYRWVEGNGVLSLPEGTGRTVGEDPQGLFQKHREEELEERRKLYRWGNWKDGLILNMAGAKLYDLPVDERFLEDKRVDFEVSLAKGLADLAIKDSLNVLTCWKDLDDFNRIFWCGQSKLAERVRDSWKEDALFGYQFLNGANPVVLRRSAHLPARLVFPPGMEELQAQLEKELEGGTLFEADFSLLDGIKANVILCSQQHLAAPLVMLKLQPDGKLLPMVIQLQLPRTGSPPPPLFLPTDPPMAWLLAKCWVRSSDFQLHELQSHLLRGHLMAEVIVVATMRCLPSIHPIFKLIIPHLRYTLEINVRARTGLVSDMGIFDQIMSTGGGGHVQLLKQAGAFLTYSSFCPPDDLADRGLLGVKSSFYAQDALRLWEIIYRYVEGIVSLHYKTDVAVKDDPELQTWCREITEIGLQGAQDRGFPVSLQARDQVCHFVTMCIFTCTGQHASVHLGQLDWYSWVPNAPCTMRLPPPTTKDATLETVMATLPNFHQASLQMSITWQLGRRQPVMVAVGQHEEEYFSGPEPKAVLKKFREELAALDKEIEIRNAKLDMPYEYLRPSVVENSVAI

[2] = biological target: T2, Polyunsaturated fatty acid lipoxygenase ALOX15B (Homo sapiens, UniProt O15296); assay: Inhibition of N-terminal His6-tagged human 15-LOX-2 using arachidonic acid as substrate by UV-visible spectrophotometric analysis
T2 sequence (O15296 whole entry): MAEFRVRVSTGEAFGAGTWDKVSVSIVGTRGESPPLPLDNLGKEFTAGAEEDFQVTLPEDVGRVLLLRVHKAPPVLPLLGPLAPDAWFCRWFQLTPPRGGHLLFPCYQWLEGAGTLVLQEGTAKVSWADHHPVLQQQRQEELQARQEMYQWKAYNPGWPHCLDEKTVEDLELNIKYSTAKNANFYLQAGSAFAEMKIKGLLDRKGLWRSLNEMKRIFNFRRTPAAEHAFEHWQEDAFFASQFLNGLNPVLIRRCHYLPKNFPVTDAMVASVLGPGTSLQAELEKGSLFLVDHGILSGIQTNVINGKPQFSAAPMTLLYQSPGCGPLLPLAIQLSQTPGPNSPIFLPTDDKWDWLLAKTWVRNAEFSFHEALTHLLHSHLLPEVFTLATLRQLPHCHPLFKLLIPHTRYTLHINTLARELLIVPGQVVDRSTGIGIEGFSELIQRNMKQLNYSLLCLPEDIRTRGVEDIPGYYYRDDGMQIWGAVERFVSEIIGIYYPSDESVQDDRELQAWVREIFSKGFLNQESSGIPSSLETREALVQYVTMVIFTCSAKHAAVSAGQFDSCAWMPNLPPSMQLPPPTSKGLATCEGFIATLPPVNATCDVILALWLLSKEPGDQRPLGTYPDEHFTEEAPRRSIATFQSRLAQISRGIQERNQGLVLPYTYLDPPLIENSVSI

[3] = biological target: T3, Prostaglandin G/H synthase 2 (Homo sapiens, UniProt P35354); assay: Inhibition of human COX-2 by UV-visible spectrophotometric analysis
T3 sequence (P35354 whole entry): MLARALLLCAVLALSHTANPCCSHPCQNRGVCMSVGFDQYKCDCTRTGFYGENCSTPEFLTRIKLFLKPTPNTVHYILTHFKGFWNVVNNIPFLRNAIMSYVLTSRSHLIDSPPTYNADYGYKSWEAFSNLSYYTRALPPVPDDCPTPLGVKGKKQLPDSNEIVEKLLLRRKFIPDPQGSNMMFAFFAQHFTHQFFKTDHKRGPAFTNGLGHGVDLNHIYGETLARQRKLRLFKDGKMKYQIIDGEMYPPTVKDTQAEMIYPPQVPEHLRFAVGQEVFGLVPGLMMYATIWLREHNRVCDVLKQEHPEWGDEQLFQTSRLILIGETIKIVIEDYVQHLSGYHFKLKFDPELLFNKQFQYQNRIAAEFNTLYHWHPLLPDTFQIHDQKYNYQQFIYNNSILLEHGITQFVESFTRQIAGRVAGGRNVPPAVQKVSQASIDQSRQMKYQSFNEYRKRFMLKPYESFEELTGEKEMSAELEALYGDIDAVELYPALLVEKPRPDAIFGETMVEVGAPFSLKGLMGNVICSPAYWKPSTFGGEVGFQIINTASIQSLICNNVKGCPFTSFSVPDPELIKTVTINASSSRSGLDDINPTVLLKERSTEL

[4] = biological target: T4, Polyunsaturated fatty acid 5-lipoxygenase (Homo sapiens, UniProt P09917); assay: Inhibition of human 5-LOX using arachidonic acid as substrate by UV-visible spectrophotometric analysis
T4 sequence (P09917 whole entry): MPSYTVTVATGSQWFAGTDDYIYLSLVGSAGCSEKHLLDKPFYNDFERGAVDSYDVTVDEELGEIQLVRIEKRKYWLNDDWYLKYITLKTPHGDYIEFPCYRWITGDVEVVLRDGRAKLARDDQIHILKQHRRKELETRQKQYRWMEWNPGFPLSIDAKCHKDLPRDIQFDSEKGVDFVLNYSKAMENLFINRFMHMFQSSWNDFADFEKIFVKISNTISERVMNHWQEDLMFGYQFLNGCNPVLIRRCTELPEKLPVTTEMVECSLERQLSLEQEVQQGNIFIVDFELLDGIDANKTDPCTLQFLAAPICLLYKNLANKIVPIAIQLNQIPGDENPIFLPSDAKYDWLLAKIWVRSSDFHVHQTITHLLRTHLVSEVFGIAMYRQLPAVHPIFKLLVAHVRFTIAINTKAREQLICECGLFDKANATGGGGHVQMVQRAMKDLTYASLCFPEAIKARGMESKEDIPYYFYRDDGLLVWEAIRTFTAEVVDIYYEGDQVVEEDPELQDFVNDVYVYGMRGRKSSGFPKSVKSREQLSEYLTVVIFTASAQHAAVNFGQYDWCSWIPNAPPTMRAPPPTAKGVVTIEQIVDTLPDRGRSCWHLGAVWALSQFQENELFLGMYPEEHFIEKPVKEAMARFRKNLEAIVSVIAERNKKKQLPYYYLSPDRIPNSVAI

[5] = biological target: T5, Polyunsaturated fatty acid lipoxygenase ALOX15 (Mus musculus) (UniProt P39654); assay: Inhibition of glutamate-induced 12/15-LOX-dependent cell death in mouse HT22 cells assessed as increase in cell survival at 5 uM by LDH release assay; format: cell-based; details: HT-22
T5 sequence (whole entry): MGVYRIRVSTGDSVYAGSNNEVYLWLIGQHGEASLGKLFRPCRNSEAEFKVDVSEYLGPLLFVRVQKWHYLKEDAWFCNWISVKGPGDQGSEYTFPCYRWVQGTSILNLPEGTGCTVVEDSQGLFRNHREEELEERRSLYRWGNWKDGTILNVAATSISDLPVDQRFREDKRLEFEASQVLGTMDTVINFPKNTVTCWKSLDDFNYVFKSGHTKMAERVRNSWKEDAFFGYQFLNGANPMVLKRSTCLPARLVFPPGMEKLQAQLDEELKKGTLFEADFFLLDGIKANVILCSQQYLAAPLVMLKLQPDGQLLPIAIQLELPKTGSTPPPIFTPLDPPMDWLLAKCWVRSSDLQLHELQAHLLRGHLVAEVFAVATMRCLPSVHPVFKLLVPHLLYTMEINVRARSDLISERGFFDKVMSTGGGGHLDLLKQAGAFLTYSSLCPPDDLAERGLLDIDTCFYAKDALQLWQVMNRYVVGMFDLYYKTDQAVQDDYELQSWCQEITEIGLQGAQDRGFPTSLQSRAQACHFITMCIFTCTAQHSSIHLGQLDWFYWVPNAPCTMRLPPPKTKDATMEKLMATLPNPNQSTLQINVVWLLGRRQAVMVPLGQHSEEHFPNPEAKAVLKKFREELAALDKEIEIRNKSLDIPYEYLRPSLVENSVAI
Procedure, shortened: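 Mouse HT-22 neuronal cells grown in DMEM with 10% FBS and penicillin/streptomycin. Seeded at 1 × 10^4 cells/well and treated 18h later at ~50–70% confluence. Medium was replaced and 5 mM glutamate added with compound at 5, 10 or 20 μM, or DMSO control (max 0.1% final). LDH measured separately in cell extracts and media; % LDH released to medium calculated after background subtraction.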

[6] = biological target: T6, Polyunsaturated fatty acid lipoxygenase ALOX12 (Homo sapiens, UniProt P18054); assay: Inhibition of N-terminal His6-tagged human 12-LOX using arachidonic acid as substrate by UV-visible spectrophotometric analysis
T6 sequence (P18054 whole entry): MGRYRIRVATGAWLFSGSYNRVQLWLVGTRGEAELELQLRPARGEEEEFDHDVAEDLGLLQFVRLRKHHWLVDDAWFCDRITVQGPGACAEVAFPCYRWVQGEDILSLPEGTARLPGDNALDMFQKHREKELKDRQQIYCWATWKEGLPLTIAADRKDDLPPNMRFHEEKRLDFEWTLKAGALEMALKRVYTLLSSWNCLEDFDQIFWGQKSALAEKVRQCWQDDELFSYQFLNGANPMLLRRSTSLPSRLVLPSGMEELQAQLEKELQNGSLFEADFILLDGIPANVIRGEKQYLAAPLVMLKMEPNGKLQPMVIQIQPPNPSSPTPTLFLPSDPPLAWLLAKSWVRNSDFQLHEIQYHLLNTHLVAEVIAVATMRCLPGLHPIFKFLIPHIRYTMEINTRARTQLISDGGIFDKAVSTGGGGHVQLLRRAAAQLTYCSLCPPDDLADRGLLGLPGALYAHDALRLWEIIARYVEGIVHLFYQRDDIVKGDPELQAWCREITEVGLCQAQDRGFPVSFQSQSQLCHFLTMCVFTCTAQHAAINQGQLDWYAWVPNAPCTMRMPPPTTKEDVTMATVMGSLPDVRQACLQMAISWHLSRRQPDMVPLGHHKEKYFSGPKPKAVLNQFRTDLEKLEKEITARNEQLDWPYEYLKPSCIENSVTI

[7] = biological target: T7, Polyunsaturated fatty acid lipoxygenase ALOX15 (Homo sapiens) (UniProt P16050)
T7 sequence (whole entry): T1 sequence (P16050 whole entry)

[8] = biological target: T7, Polyunsaturated fatty acid lipoxygenase ALOX15 (Homo sapiens); remark: listed apart in the source

Row | IC50 [1] [µM] | SMILES | Survival [5] [%] | also measured
1 | > 50 | Cc1ccc(O)c(-c2cc(C(=O)NCc3ccccc3)[nH]n2)c1 |  | 
2 | 4 | Oc1ccccc1-c1cc(-c2ccccc2Cl)[nH]n1 |  | 
3 | > 50 | Oc1ccc(Br)cc1-c1cc(-c2ccccc2)[nH]n1 |  | 
4 | > 50 | Cc1ccc(-c2cc(-c3ccc(C)cc3O)[nH]n2)cc1 |  | 
5 | 7 | Cc1ccccc1-c1cc(-c2ccccc2O)n[nH]1 |  | 
6 | 6.6 | COc1ccc(O)c(-c2cc(-c3ccccc3Cl)n[nH]2)c1 |  | 
7 | > 50 | Oc1ccc(Cl)cc1-c1cc(-c2ccccc2Cl)[nH]n1 |  | 
8 |  | COc1ccc(O)c(-c2cc(-c3ccccc3Cl)[nH]n2)c1 | 83 | 
9 | > 50 | Oc1ccc(Br)cc1-c1cc(-c2ccccc2Cl)[nH]n1 |  | 
10 | > 50 | COc1ccc(C(=O)c2c[nH]nc2-c2cc(C)ccc2O)cc1 |  | 
11 | > 50 | c1ccc(-c2cc(-c3ccccc3)[nH]n2)cc1 |  | 
12 | > 50 | COc1ccc(-c2cc(-c3ccc(C)cc3)[nH]n2)c(O)c1 |  | 
13 | > 50 | Oc1ccccc1-c1cc[nH]n1 |  | 
14 |  | Cc1ccccc1-c1cc(-c2ccccc2O)[nH]n1 | 76 | 

Row | SMILES | IC50 [1] [µM] | Survival [5] [%] | also measured
15 | Cc1ccc(O)c(-c2cc(-c3ccccc3C)[nH]n2)c1 | 3.4 | 20 | IC50 [2]: > 50 µM; IC50 [3]: > 100 µM; IC50 [4]: > 100 µM; IC50 [6]: > 50 µM; Kic [7]: 1 µM; Kiuc [8]: 6 µM
16 | Cc1ccc(-c2cc(-c3ccccc3C)[nH]n2)c(O)c1 | 10 | 71 | 
17 | Cc1ccc(O)c(-c2cc(-c3cccc(Br)c3)[nH]n2)c1 | 9.1 | 18 | 
18 | COc1ccc(O)c(-c2cc(-c3ccc(F)cc3)[nH]n2)c1 | 11 | 78 | 
19 | COc1ccc(O)c(-c2cc(-c3cccc(Br)c3)[nH]n2)c1 | 7 | 70 | 
20 | Cc1ccc(O)c(-c2cc(-c3cccc(F)c3)[nH]n2)c1 | 10 | 49 | 
21 | Oc1ccccc1-c1cc(-c2ccco2)[nH]n1 | 7 | 34 | 
22 | COc1ccc(-c2cc(-c3cc(OC)ccc3O)[nH]n2)cc1 | 6 | 96 | 
23 | COc1ccc(-c2cc(-c3ccccc3O)[nH]n2)cc1 | 10 | 7 | 
